Screens deposited in PubChem by several laboratories.
M1 antagonist: antagonists of rat M1 muscarinic receptor | P08482 | B-score at 10 µM | CHO-M1 cells, Fluo-4 calcium, ACh EC80 antagonist mode; stronger effect = lower value | AID 628 | 3.4% of 64,000 active;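 active = calcium fluorescence response, raw or row-and-column corrected B-score, differing from the plate sample mean either way at a set confidence level, mostly lower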
HER2 expr 66K: Her2 kinase expression inhibition; SKBR-3 HER2 protein level, AlphaScreen, 18-24 h; stronger effect = lower value; HER2 level % of control, % at 10 µM; 0.69% of 65,000 active;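 active = HER2 level under 5% of the carrier-only control; inconclusive = no clear call, values can overlap the other calls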;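 also: lower value means stronger loss of Her2 protein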
JNK3 blocker: inhibitors of human JNK3 kinase | P53779 | purified JNK3 kinase activity, HTS | inhibition, % at 8 µM | 0.61% of 60,000 active | AID 746; in the data active = inhibition above about 17%
BAP1 block: human BAP1 deubiquitinase inhibition. recombinant BAP1, Ub-AMC hydrolysis fluorescence kinetic; stronger effect = lower value. 0.48% of 72,000 active. calls only at 20 µM. AID 436;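 active = activity remaining at or below 50% of control, provided the compound also passes the data quality filters; inactive = the rest, including low values that fail the filters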
HEK293 NFkB inh: lowers PMA/ionomycin-induced NF-kB signal in HEK293 cells; HEK-293 NF-kB luciferase reporter, luminescence; inhibition, % at 3 µM; 0.21% of 62,000 active;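 active = inhibition above the mean of all tested compounds plus 3 SD, cut at about 40% in these data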
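Material: HEK-293 cells with stable firefly luciferase reporter driven by four HIV NF-kB elements / Also added: PMA plus ionomycin mix as NF-kB-activating stimulus / Compound dosing: 3 µM once, 0.30% DMSO / Times: 1 h pretreatment, 16 h stimulation, 37 °C / Signal: luminescence / Evaluation: per-plate % inhibition versus controls / Benchmarks: DMSO and 10 µM reference inhibitor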
M1 agonist: agonists of M1 muscarinic receptor. B-score at 10 µM. CHO-M1 cells, Fluo-4 calcium fluorescence, agonist mode; stronger effect = higher value. 3% of 64,000 active;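 active = fluorescence rise, raw or as B-score row- and column-corrected plate score, outside the 99.7% band of its plate's samples, either direction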
M1 agonist conf: confirmation of rat M1 muscarinic receptor agonists | shares compounds with M1 agonist | CHO-M1 cells, Fluo-4 calcium fluorescence, agonist mode; actives lie on both sides | fluorescence change (max-min) at 10 µM | 19% of 1,700 active;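 active = fluorescence change differs from the solvent-only DMSO control mean at a set confidence level in both duplicate runs; inconclusive = differs from solvent-only control mean in just one of two runs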;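 also: an EC20 dose of acetylcholine follows compound addition during the same imaging run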
M4 agonist ctr: activates rat M4 receptor in counter-screen for M1 agonists; 9% of 1,700 active; AID 1741; shares compounds with M1 agonist; CHO M4/Gqi5 cells, Fluo-4 calcium fluorescence, agonist mode; actives lie on both sides; fluorescence change (max-min) at 10 µM;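 active = fluorescence change differing from the plate's solvent-only control wells at 99.7% confidence in both duplicates, whether higher or lower; inconclusive = differs from solvent controls in only one of two duplicates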
Hits are given with their value; – = inactive; ? = inconclusive; · = no result shown. Hits are enriched below; roughly 6.6% of the tested compounds scored in any of these assays.

SMILES	M1 antagonist	HER2 expr 66K	JNK3 blocker	BAP1 block	HEK293 NFkB inh	M1 agonist	M1 agonist conf	M4 agonist ctr
CC(C)c1cc(CN2CCN(CCC#N)CC2)cc(C(C)C)c1O	–	–	–	–	–	26.9	–	–
CCOC(=O)N1CCN(C(=O)c2nn(-c3cc(OC)cc(OC)c3)c(=O)c3ccccc23)CC1	–	–	–	–	–	6.36	–	?
Nc1nc(CSc2n[nH]c(-c3ccccc3)n2)nc(Nc2ccccc2)n1	–	–	–	–	–	2.2	-42	–
O=C1c2ccccc2C(=O)N1CCCc1nc2ccccc2c(=O)n1CCCn1ccnc1	–	–	–	–	–	–	·	·
Cn1c(-c2ccc(F)cc2)cnc1NCc1ccccc1	–	–	–	–	–	–	·	·
O=C(CN1CCOCC1)NCCNC(=O)CN1CCOCC1	–	–	–	–	–	4.2	?	?
CC1(C)C(C=C(Cl)Cl)C1C(=O)Nc1cccc([N+](=O)[O-])c1 (configuration not stated)	·	·	·	–	·	·	·	·
CCCCCc1c(C)c2ccc(OC(C)=O)cc2oc1=O	·	·	·	–	·	·	·	·
O=C(Nc1nc(-c2ccccc2)cs1)C1CCCN(S(=O)(=O)c2ccccc2)C1 (configuration not stated)	–	–	–	·	–	4.48	?	–
COc1ccc(C2=Nn3c(nnc3-c3ccccn3)SC2)cc1OC	–	–	–	–	·	–	·	·
c1ccc(-c2oc3ncnc(NCCCN4CCOCC4)c3c2-c2ccccc2)cc1	–	–	–	·	–	–	·	·
COC(=O)C(CC(C)C)NC(=O)CCC1CCCCC1 (configuration not stated)	·	·	·	–	·	·	·	·
CCOC(=O)C1=C(C)N(c2ccc(OC)cc2)C(C)=C(C(=O)OCC)C1c1cccc([N+](=O)[O-])c1	·	·	·	–	·	·	·	·
CCOC(=O)c1c(NC(=O)CSc2nnnn2C)sc(C)c1-c1ccc(C)cc1	–	–	–	·	–	–	·	·
Cc1cc2ncn(C3CC(=O)N(Cc4ccccc4)C3=O)c2cc1C (configuration not stated)	–	–	–	–	–	5.8	?	–
Cn1c(=O)c2c(SCC(=O)N3CCCc4ccccc43)nc(C3CC3)nc2n(C)c1=O	-2.6	–	–	–	–	3.8	-28	?
COCc1cc(C)nc2sc(C(=O)OC)c(N)c12	–	–	–	–	–	4.4	–	–
O=C(Nc1ccncc1)C1COc2ccccc2O1 (configuration not stated)	–	–	–	–	–	–	·	·
Cc1cc(SCC(=O)OCC(=O)N2CCN(C(=O)c3ccco3)CC2)c(C)cc1Br	–	–	·	·	–	4.1	–	–
COc1cc2ccccc2cc1C(=O)Nc1nnc(C23CC4CC(CC(C4)C2)C3)s1	·	·	·	–	·	·	·	·
COC(=O)/C=c1\sc2n(c1=O)C(C)=CC(C)(C)N=2	–	–	–	–	–	5.6	–	–
CCOC(=O)c1ccc(NC(=O)c2cccc(S(=O)(=O)N3CCOCC3)c2)cc1	-2.9	–	–	–	–	10	–	?
CCn1c(N)c(C(=O)NCC2CCCO2)sc1=S (configuration not stated)	–	–	–	–	–	6.7	–	–
N#CC(C(=O)NCCc1ccccc1)c1nc2ccccc2nc1N1CCOCC1 (configuration not stated)	–	–	–	–	–	–	·	·
N#CC(C(=O)NCc1ccccc1)c1nc2ccccc2nc1N1CCCC1 (configuration not stated)	-17.3	–	–	·	–	177	1394	794
SMILES	M1 antagonist	HER2 expr 66K	JNK3 blocker	BAP1 block	HEK293 NFkB inh	M1 agonist	M1 agonist conf	M4 agonist ctr
O=C(Nc1nccs1)c1cccc(Oc2ccc([N+](=O)[O-])cc2)c1	·	·	·	–	·	·	·	·
COCC(C)NC(=O)NC1(C(F)(F)F)Oc2ccc(Cl)cc2O1 (configuration not stated)	–	–	·	·	–	6.4	?	–
COc1cc(C2C(C(=O)c3ccco3)=C(O)C(=O)N2CCc2ccccc2)ccc1O (configuration not stated)	–	–	·	·	–	89	–	–
O=C(NCc1cccs1)Nc1ccc2c(c1)OCO2	–	–	–	–	–	3.1	?	–
CCCn1nc(C(=O)Nc2cccc(C(=O)OC)c2)c2ccccc2c1=O	–	–	–	–	–	5.7	–	–
CCOc1ccc(NC(=O)c2sc3c(c2N)C(c2ccc(Cl)cc2)C2=C(CCCC2=O)N3)cc1 (configuration not stated)	·	·	·	–	·	·	·	·
Cc1cc(C(=O)CSc2nnc(-c3ccco3)o2)c(C)n1Cc1ccco1	–	–	–	–	–	–	·	·
Cc1ccccc1OCc1nc(-c2ccccc2)no1	–	–	–	·	–	-2.4	–	–
O=C(c1cccc(Br)c1)N1CCN(c2ccc([N+](=O)[O-])cc2Cl)CC1	·	·	·	–	·	·	·	·
COc1ccc(C(=O)Nc2nc3c(OC)cccc3s2)cc1OC	·	·	·	–	·	·	·	·
Cc1cc(C)nc(SCC(=O)NCc2ccco2)n1	–	–	–	–	–	2.41	-22.4	–
O=c1c(-c2ccc3c(c2)OCCCO3)coc2cc(O)ccc12	·	·	·	–	·	·	·	·
Cc1ccsc1-c1nc(CSCC(=O)N2CCN(c3ccccc3)CC2)c(C)o1	-2.5	–	–	–	–	5	-39	?
Cc1ccc(Cl)cc1NC(=O)CC(O)(C(F)(F)F)C(F)(F)F	-2.5	–	–	–	–	11	–	–
Cc1c(C(=O)N2CCOCC2)sc2nc(-c3ccccc3)cn12	–	–	–	–	–	–	·	·
Cc1ccc(C(C)(C)C)c(OCC(=O)Nc2ccccc2C(F)(F)F)c1	·	·	·	–	·	·	·	·
O=C(CSC1=NCCS1)Nc1ccnc2ccccc12	–	–	–	–	–	4.2	–	?
O=C(Nc1cc2cccc([N+](=O)[O-])c2oc1=O)c1ccc(-c2ccccc2)cc1	·	·	·	–	·	·	·	·
CCOc1ccc(S(=O)(=O)N2CCSC2c2ccc([N+](=O)[O-])cc2)cc1 (configuration not stated)	·	·	·	–	·	·	·	·
Cc1ccc2oc(=O)n(CC(=O)O)c2c1	–	–	–	–	–	–	·	·
COC(=O)c1c(C)oc2ccc(N(C(=O)c3ccc([N+](=O)[O-])cc3)S(=O)(=O)c3ccc(Cl)cc3)cc12	·	·	·	–	·	·	·	·
Cc1cccc2cc(CN(Cc3ccc(F)cc3)C(=O)N(C)C)c3nnnn3c12	–	–	·	–	–	6.2	?	–
O=C(Nc1ccc2oc(-c3ccccc3Br)nc2c1)c1cccc(Cl)c1	·	·	·	–	·	·	·	·
CC(=O)Nc1cccc(NC(=O)C2CC(=O)N(c3ccc(C)cc3)C2)c1 (configuration not stated)	–	–	–	–	–	3.1	–	–
Cc1nc2ccccc2n2c(O)c(CC(=O)O)cc12	–	–	–	–	–	269	1125	1088
